Results on 1 compound are retold here after ChEMBL document CHEMBL6121049, “Discovery of Orally Available Prodrugs of Itaconate and Derivatives” (J Med Chem, 2025).

A short description of data set [1]: Metabolic stability in mouse plasma assessed as compound remaining at 10 uM measured after 1 hrs by LC-MS analysis. In kind it is ADME, cell-free. In outline: (§1)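 Prodrugs (10 μM) spiked into mouse or human plasma, shaken at 37 °C; samples at 0 and 60 min quenched in cold acetonitrile with losartan internal standard, centrifuged, diluted, run by LC-HRMS; % remaining from analyte/IS peak-area ratio.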

Data set [2] in a line: Metabolic stability in mouse skin homogenate assessed as compound remaining at 10 uM measured after 1 hrs by LC-MS analysis. In kind it is ADME, tissue-based, Skin of body. As to conditions: tissue homogenate.
Data set [3] in a line: Metabolic stability in human plasma assessed as compound remaining at 10 uM measured after 1 hrs by LC-MS analysis. In kind it is ADME, cell-free. In outline:
as §1

The nature of data set [4]: Metabolic stability in human skin homogenate assessed as compound remaining at 10 uM measured after 1 hrs by LC-MS analysis. As to conditions: tissue homogenate. In kind it is ADME, tissue-based, Skin of body.
A short description of data set [5]: Chemical stability in pH 1.2 assessed as compound remaining at 10 uM measured after 1 hrs by LC-MS/MS analysis. It counts as physicochemical. As to conditions: buffer, pH 1.2, 1 h. In outline:
(§2)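 Compounds incubated in buffers at pH 1.2, 4.5 or 7.4 at 37 °C for 1 h; prodrug disappearance followed by LC–MS/MS as % remaining.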

Data set [6] is described as follows: Chemical stability in pH 4.5 assessed as compound remaining at 10 uM measured after 1 hrs by LC-MS/MS analysis. In kind it is physicochemical. As to conditions: buffer, pH 4.5, 1 h. Put shortly: as §2
A short description of data set [7]: Chemical stability in pH 7.4 assessed as compound remaining at 10 uM measured after 1 hrs by LC-MS/MS analysis. It counts as physicochemical. As to conditions: buffer, pH 7.4, 1 h. In outline:
as §2

A short description of data set [8]: Permeability of the compound at pH 7.4 incubated for 4 hrs by PAMPA-GIT assay. It counts as ADME. As to conditions: pH 7.4, 4 h. Put shortly: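 PAMPA-GIT sandwich: acceptor filter coated with GIT-0 lipid; donor holds 10 μM compound in pH 7.4 buffer with 0.2% DMSO, acceptor pH 7.4 sink buffer; 4 h at room temperature; both compartments sampled by LC-MS/MS; effective permeability Pe calculated with membrane retention correction.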
In general terms: In PAMPA a lipid-coated filter parts donor from acceptor wells.

Data set [9] in a line: Cytotoxicity against NHEK cells assessed as cell viability at 100 uM measured after 8 hrs by CellTiter-Glo assay relative to control. It counts as toxicity, cell-based. As to conditions: human. Put shortly:
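Primary normal human epidermal keratinocytes, expanded and seeded, exposed to 1, 10, 30 or 100 μM for 8 h; viability by CellTiter-Glo luminescence as % viable.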
(ATP-based viability assays read luminescence as a measure of living cells.)

The nature of data set [10]: Immunomodulatory activity in NHEK cells assessed as inhibition of IFN-gamma induced CXCL11 expression at 30 to 100 uM by TaqMan RTPCR analysis relative to control. Conditions: dose 30-100 µM. It counts as functional, Homo sapiens. In outline:
(§3)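 Primary human keratinocytes seeded, held overnight at 37 °C, 5% CO2, then stimulated with Poly(I:C) 50 μg/mL plus IFNγ 5 ng/mL, with or without prodrug at 1, 10, 30 or 100 μM; gene induction measured at 8 h.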

Data set [11] in a line: Immunomodulatory activity in NHEK cells assessed as inhibition of Poly(I:C)/IFN-gamma induced IL-1 beta expression at >= 10 uM by TaqMan RTPCR analysis relative to control. It counts as functional, Homo sapiens. Details: scale not given: the % may be the effect or the level left. Put shortly: as §3
Data set [12] is described as follows: Prodrug conversion in C57BL6 mouse skin assessed as 4-methyl itaconate Cmax at 100 mg/kg, po measured after 24 hrs by LC-MS/MS analysis. It counts as ADME, organism-based, Skin of body. As to conditions: in vivo. Put shortly: (§4)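 C57BL6 mice, 25–30 g, 8.5 weeks old, given 100 mg/kg (IA or 4-MI equivalent) orally in 10% DMSO/80% PEG/10% HBS, freshly prepared; killed at 0.25–24 h, n = 3 per time point; acidified plasma and stabilized skin homogenates, methanol precipitation with internal standards, LC-MS/MS (orbitrap); PK parameters as mean ± SEM.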

Data set [13] is described as follows: Prodrug conversion in C57BL6 mouse plasma assessed as 4-methyl itaconate Cmax at 100 mg/kg, po measured after 24 hrs by LC-MS/MS analysis. It counts as ADME, organism-based. As to conditions: in vivo. Put shortly: as §4
A short description of data set [14]: Prodrug conversion in C57BL6 mouse plasma assessed as 4-methyl itaconate Tmax at 100 mg/kg, po measured after 24 hrs by LC-MS/MS analysis. It counts as ADME, organism-based. Conditions: in vivo. In outline:
as §4

Data set [15] in a line: Prodrug conversion in C57BL6 mouse skin assessed as 4-methyl itaconate Tmax at 100 mg/kg, po measured after 24 hrs by LC-MS/MS analysis. It counts as ADME, organism-based, Skin of body. Conditions: in vivo. Put shortly:
as §4

The nature of data set [16]: Prodrug conversion in C57BL6 mouse plasma assessed as 4-methyl itaconic AUC (0 to t) at 100 mg/kg, po measured after 24 hrs by LC-MS/MS analysis. It counts as ADME, organism-based. As to conditions: in vivo.
Data set [17] is described as follows: Prodrug conversion in C57BL6 mouse skin assessed as 4-methyl itaconic AUC (0 to t) at 100 mg/kg, po measured after 24 hrs by LC-MS/MS analysis. It counts as ADME, organism-based, Skin of body. As to conditions: in vivo.
Data set [18] is described as follows: Prodrug conversion in C57BL6 mouse plasma assessed as 4-methyl itaconic half life at 100 mg/kg, po measured after 24 hrs by LC-MS/MS analysis. It counts as ADME, organism-based. Conditions: in vivo. Put shortly: as §4
Data set [19] can be described thus: Prodrug conversion in C57BL6 mouse skin assessed as 4-methyl itaconic half life at 100 mg/kg, po measured after 24 hrs by LC-MS/MS analysis. In kind it is ADME, organism-based, Skin of body. Conditions: in vivo. In outline: as §4
A short description of data set [20]: Prodrug conversion in po dosed C57BL6 mouse skin assessed as 4-methyl itaconic concentration measured after 24 hrs. As to conditions: in vivo. It counts as ADME, organism-based, Skin of body.
Data set [21] is described as follows: Toxicity in C57BL6 mouse assessed as hematological changes at 30 to 100 mg/kg, ip measured after 7 days. In kind it is organism-based. As to conditions: in vivo, 168 h, dose 30-100 mg/kg, time 7 day.
A short description of data set [22]: Toxicity in C57BL6 mouse assessed as body weight loss at 30 to 100 mg/kg, ip administrated daily and measured after 7 days. Conditions: in vivo, 168 h, dose 30-100 mg/kg, time 7 day. It counts as organism-based.
A short description of data set [23]: Immunomodulatory activity in NHEK cells assessed as inhibition of IL-6 mRNA expression at 100 uM preincubated for 2 days and measured after 24 hrs by TaqMan RTPCR analysis. As to conditions: Homo sapiens, 48 h, time 2 day. In kind it is functional. On the technique in general: Real-time PCR tracks product formation cycle by cycle.

Where only a bound is given, the exact number is not on record here.

On to `C=C(CC(=O)OC)C(=O)OCOC(=O)OC(C)C`, for which the Stability in [1] came to 0%; in data set [2], 0%; in [3], 0%; in data set [4], 1.6%; in [5] it was 108%; in [6], 103%. Besides, in [7], the Stability came out at 102%. Also, the permeability in [8] is recorded as 35.3 10^-6 cm/s. Besides, the Activity in data set [9] is recorded as greater than 80%; in data set [11], greater than 50%; in [21] it was “Non-toxic”; in data set [22], “Non-toxic”. For the same compound, the “inhibition (INH)” value in [10] is given as greater than 50%. Moreover, the Cmax came out at 192 nmol/g in data set [12] and 349 µM in data set [13]. Besides, the values for the Tmax in data set [14] and in data set [15] were 30 min and 60 min, respectively. In addition, the AUCt in [16] stood at 415 µM·h; in data set [17] it was 234 nmol·h/g. Further, the t1/2 is 52.2 min in [18] and 58.2 min in data set [19]. The Drug metabolism in [20] is greater than 100 µM. Also, in data set [23], the inhibition at 100 µM is greater than 90%.

The Tmax is the time from dosing to the highest level. A word on the inhibition: it is the percentage by which the read-out fell short of the control.
